Bioassay records (PubChem BioAssay)
HSF-1 act: HSF-1 activators, primary screen, NIH3T3-HGL cells, MG132 stress, luminescence, single point | hit rate 1.7% among 300,000 | NIH3T3-HGL HSF-1 luciferase reporter, 8 h; 100% = twice DMSO control signal | AID 504408, 2011 | activation, % at 9 µM;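 active = mean replicate activation of at least 50% with a set share of replicates each reaching 50%; inconclusive = only one of those two conditions met; inactive = mean below 50% and too few replicates reaching it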
Hsp70 activator: Hsp70 transcriptional activators, primary screen, cell-based, HeLa, Hsp70 promoter luciferase, luminescence, 10 µM; AID 1203, 2008; hit rate 0.04% among 200,000; HeLa Hsp70 promoter luciferase reporter; scaled: vehicle 0, proteasome-inhibitor control 100%; activation, % at 10 µM;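 active = activation above the mean across all tested compounds plus 3 SD, cutoff set per campaign, cut at about 5.5% in these data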
T cruzi inh: inhibitors of intracellular T. cruzi growth, primary screen, luminescence, NIH3T3 host cells. hit rate 1.4% among 300,000. T. cruzi beta-gal in NIH3T3, 90 h. inhibition, % (concentration not given with the values);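 active = mean inhibition across valid replicates above about 55%, limit read from the data; inconclusive = mean below that limit but half or more replicates reach it; inactive = mean below it, under half of replicates reach it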;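 also: signal also drops with host cell toxicity which is not excluded here; higher percent means less beta-gal luminescence so fewer parasites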
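Read-out: Parasite load inhibition, % | Test system: Mouse NIH/3T3 fibroblasts infected with β-gal-expressing T. cruzi Tulahuen C4 | Amount: 5,000 cells/well | Medium: DMEM, 2% fetal bovine serum | Signal: GalScreen β-gal luminescence, detergent lysis, 60 min | Timing: 3 h attach, ≥90 h co-culture | Also added: Tulahuen C4 trypomastigotes, 5000/well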
Lmaj promast: Leishmania major promastigote growth inhibition, primary screen. Leishmania major promastigotes, resazurin fluorescence viability. inhibition, % at 10 µM. hit rate 9% among 200,000; in the data active = inhibition above about 50%;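 also: promastigotes grown with compound for 44 hours at 28 °C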
HSF1 inhib: HSF1 inhibitors in luciferase reporter cells, primary screen, cell-based, NIH3T3, luminescence. NIH3T3-HGL HSE-luciferase, MG132-induced, luminescence 8 h; active compounds read low. activity change, negative = inhibition, % at 7.5 µM (by protocol). hit rate 0.77% among 300,000;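 active = more than half of replicate wells show activity change below -50%, luminescence cut by over half; inconclusive = some wells, but at most half, below -50%; inactive = no replicate well below -50%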;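 also: luciferase reports HSF-1 transcriptional activity via heat shock element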
Each line names hits and unclear results; the compound was inactive in the other large screens. This excerpt belongs to a sample that is enriched for hits.

O=C(Nc1ccc(F)cc1)C1(S(=O)(=O)c2ccc(Cl)cc2)CC1	none (no result: Hsp70 activator, Lmaj promast)
CCN(CC)Cc1cc(NC2=NS(=O)(=O)c3ccccc32)ccc1OC(=O)C(C)C	Lmaj promast 99
Cc1ccc(NC(=O)c2sc(Cl)nc2-c2ccccc2)cc1C	HSF-1 act 61.0
O=C(Cn1nnc(-c2ccccc2F)n1)NCc1ccco1	none
O=C(NC1(C(F)(F)F)NC(=O)N(c2ccccc2)C1=O)c1cccs1 (centres undefined)	Lmaj promast 57.0
Cc1ccc2c(c1)N(CC(=O)NCC1CCCO1)C(=O)C(C(C)C)O2 (centres undefined)	none (no result: Hsp70 activator, Lmaj promast)
Cc1onc(-c2ccccc2)c1C(=O)N/N=C/c1ccc([N+](=O)[O-])s1	Lmaj promast 100.3
O=C(Cc1cccs1)NCCCc1ccccc1	none
OCC1(Cc2ccccc2C(F)(F)F)CCN(Cc2ccccc2)CC1	Lmaj promast 81
O=C(NC1CCCCC1)N1CCN(c2ccccc2Cl)CC1	none (no result: Hsp70 activator, Lmaj promast)
O=C(/C=N/NC(=O)c1ccccc1Br)c1ccccc1	HSF-1 act 59
O=C(Nc1nnc(-c2cccs2)o1)c1ccc(S(=O)(=O)N2CCOCC2)cc1	none
COC(=O)c1c(NC(=S)NN2CCN(C)CC2)sc2c1CCC(C)C2 (centres undefined)	Lmaj promast 100.1
CC(C)Sc1nc2ccccc2[nH]1	none
CN(CC(=O)N1CCc2ccccc2C1)c1ccccc1	none (no result: Hsp70 activator, Lmaj promast)
Cc1ccc(NS(=O)(=O)c2ccc(OCC(=O)NCc3ccccn3)cc2)cc1	none (no result: Hsp70 activator, Lmaj promast)
COC(=O)c1[nH]c2ccccc2c1NC(=O)CN1CCN(C/C=C/c2ccccc2)CC1	Lmaj promast 63.6
COCCCC1CCN(C(=O)C2CCC(=O)N(Cc3ccccc3F)C2)CC1 (centres undefined)	none (no result: Hsp70 activator, Lmaj promast)
Cc1cc(C)c(NC(=O)C2=COCCO2)c(C)c1	none (no result: Hsp70 activator, Lmaj promast)
COc1ccccc1OCC(O)Cn1c(=N)n(Cc2ccccc2)c2ccccc21 (centres undefined)	Lmaj promast 101
CC1CCCCC1NCC(=O)NCc1ccc(F)cc1 (centres undefined)	none
Cc1ccsc1/C=C/C1=Cc2c(sc(NC(=O)CSc3n[nH]c(N)n3)c2C#N)C(C)(C)C1	Lmaj promast 100
Cn1c(C(=O)c2ccncc2)cc2ccccc21	none (no result: Hsp70 activator, Lmaj promast)
COc1ccc(NC(=O)COC(=O)c2c3c(nc4ccccc24)CCCC3)cc1	Lmaj promast 94
Cc1ccc(N(CC(O)Cn2nc(C)cc2C)S(=O)(=O)c2ccc3ccccc3c2)cc1 (centres undefined)	Lmaj promast 75.8
Cc1nc(C)c(/C(O)=C/c2nc3ccccc3oc2=O)s1	Lmaj promast 76
O=C(c1ccc(Cn2c(=O)[nH]c3ccccc3c2=O)cc1)N1CCN(c2ccc(Cl)cc2)CC1	Lmaj promast 96
CC1(C)NC(=O)N(CCCCOc2ccc(Cl)cc2C=O)C1=O	Lmaj promast 57.0
CC(C)(C)/C(O)=C/c1nc2ccccc2oc1=O	none
COc1ccc(OC)c(NC(=O)c2cccc(Cn3cc(Br)c([N+](=O)[O-])n3)c2)c1	T cruzi inh 64, Lmaj promast 100
Cc1ccc(SCc2cc(=O)[nH]c(Nc3nc(C)c4ccc(C)cc4n3)n2)cc1	none
COc1ccccc1NC(=O)CC(c1ccc(OC(C)C)cc1)c1ccccc1OC (centres undefined)	none
COc1cc(OC)cc(C(=O)Nc2ccc(-c3nc4ccccc4o3)cc2)c1	T cruzi inh 60
COc1ccc(CCNC(=O)c2cccc(NC(=O)CC3SC(N4CCCCC4)=NC3=O)c2)cc1OC (centres undefined)	none (no result: Hsp70 activator, Lmaj promast)
Cc1nc2scc(-c3ccccc3)c2c(=O)n1N=C1C=CC(=O)C=C1	T cruzi inh 66.9
O=C(NC1CCCCCC1)C1CCCN(c2ncccn2)C1 (centres undefined)	none (no result: Hsp70 activator, Lmaj promast)
CCOC(=O)c1cc(C)n(CCc2ccccc2)c1C	none
CCN(CC)S(=O)(=O)c1cccc(NC(=O)c2cc3ccccc3o2)c1	Lmaj promast 80.9
CC(C(=O)c1ccccc1)[n+]1cccc(C(N)=O)c1 (centres undefined)	none (no result: Hsp70 activator, Lmaj promast)
O=C(CSc1nnc(CCc2ccccc2)n1-c1ccc(Cl)cc1)c1ccccc1	HSF1 inhib -60
CCCCn1c(N)c(N(CCOC)C(=O)c2sc3cc(F)ccc3c2Cl)c(=O)[nH]c1=O	none (no result: Hsp70 activator, Lmaj promast)
CCOc1ccccc1NC(=O)CSc1nnc(-c2ccccc2Cl)n1Cc1ccco1	Lmaj promast 51
CC1=CC(C)(C)Nc2ccccc21	T cruzi inh 75
Cc1cc(C)cc(OCC(=O)N2N=C(c3cccnc3)CC2(O)C(F)(F)F)c1 (centres undefined)	none
CS(=O)(=O)Nc1cccc(C2=NN(C(=O)c3ccco3)C(c3cccs3)C2)c1 (centres undefined)	none (no result: Hsp70 activator, Lmaj promast)
COc1ccc(C2Nc3ccccc3C(=O)N2c2ccc(C)cc2)cc1COc1ccccn1 (centres undefined)	HSF-1 act 58
CCOc1ccc(-c2nnn(CC(=O)NCCc3c[nH]c4ccccc34)n2)cc1	Lmaj promast 94
COc1ccc(CNC(=O)C(c2ccncc2)N(C(=O)Cc2cccs2)c2ccccc2)cc1 (centres undefined)	none (no result: HSF-1 act, T cruzi inh, HSF1 inhib)
CCOC(=O)c1nnc(-c2ccccc2)nc1Sc1ccccc1Cl	HSF-1 act 159
CCN(CC)c1ccc(/C=N/NC(=O)c2ccoc2C)c(O)c1	T cruzi inh 57 (no result: Hsp70 activator, Lmaj promast)
O=C(Nc1ccc(Cl)cc1)N1CCCC1	Lmaj promast 96
Nc1nonc1-n1nnc(C(=O)N/N=C/c2cc(Cl)ccc2O)c1CN1CCCCCC1	T cruzi inh 56 (no result: Hsp70 activator, Lmaj promast)
Cc1nc(C)n(CC(C)C(=O)N2CCN(S(=O)(=O)c3ccc(Cl)cc3)CC2)n1 (centres undefined)	none (no result: Hsp70 activator, Lmaj promast)
O=C(C[n+]1cccc(NC(=O)c2ccccc2)c1)c1ccc(NC(=O)c2ccccc2)cc1	Lmaj promast 71
CCOc1ccc(C(=O)N2CCC3(CC2)NCCc2[nH]cnc23)cc1	none (no result: Hsp70 activator, Lmaj promast)
CCc1cc2cc(C(=O)Nc3ccccc3F)sc2s1	HSF-1 act 57
Cc1ccc2c(c1)Oc1ccc(NC(=O)CCl)cc1C(=O)N2	Lmaj promast 98
COc1ccc(/C=C/C(=O)c2cc(F)ccc2OC(=O)c2ccc(OC)c(OC)c2)cc1OC	Lmaj promast 92
CCCCCCOC(=O)c1ccc(OC(=O)c2cccnc2)cc1	HSF-1 act 58
